For test [1], the target named is T1, Type-1 angiotensin II receptor (Bos taurus, UniProt P25104).
T1 sequence (P25104 whole entry): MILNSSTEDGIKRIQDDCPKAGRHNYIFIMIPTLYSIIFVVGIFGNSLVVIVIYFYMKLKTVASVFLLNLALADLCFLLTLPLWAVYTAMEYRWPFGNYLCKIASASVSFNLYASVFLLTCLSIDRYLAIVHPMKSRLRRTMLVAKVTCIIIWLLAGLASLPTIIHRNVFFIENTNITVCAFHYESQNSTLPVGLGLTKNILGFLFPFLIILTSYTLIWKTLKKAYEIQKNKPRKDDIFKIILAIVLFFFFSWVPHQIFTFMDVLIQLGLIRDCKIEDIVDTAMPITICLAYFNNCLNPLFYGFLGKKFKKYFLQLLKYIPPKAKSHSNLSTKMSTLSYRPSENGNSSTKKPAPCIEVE
Kind of test: Dissociation constant for [125 I] Ang binding to type 1 Angiotensin II receptor of bovine adrenocortical membranes.

In test [2] the target is T2, Type-1 angiotensin II receptor (Bos taurus) (UniProt P25104).
T2 sequence (whole entry): T1 sequence (P25104 whole entry)
In words: Relative affinity for type 1 Angiotensin II receptor of bovine adrenocortical membranes compared to angiotensin. The gist of the method:
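Bovine adrenocortical membranes were incubated in 25 mM Tris/HCl (100 mM NaCl, 5 mM MgCl2, 0.2% BSA, pH 7.4) with peptide across 5 × 10^-11–10^-5 M and 30 pM [125I]Ang (final) for 45 min at 22 °C. Bound radioactivity was filtered and gamma-counted, with nonspecific binding defined by 1 µM Ang. […] At least three experiments were run in duplicate.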

The next test is filed under the species Oryctolagus cuniculus. In words: Negative log of the dose of agonist that produces half-maximal contraction on rabbit aorta. Format: functional. The method, boiled down:
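New Zealand rabbit thoracic aorta rings (5 mm) were held in oxygenated Krebs, pH 7.4, at 37 °C under 2 g tension and equilibrated for 90 min. Isometric contractions were recorded. Cumulative dose-response curves (5 × 10^-11–10^-5 M) were expressed as % of maximal Ang stimulation, and pD2 was taken as the negative log of the dose giving half-maximal contraction. At least three evaluations were done.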

In test [3] the target is T3, Type-1 angiotensin II receptor (Oryctolagus cuniculus) (UniProt P34976).
T3 sequence (whole entry): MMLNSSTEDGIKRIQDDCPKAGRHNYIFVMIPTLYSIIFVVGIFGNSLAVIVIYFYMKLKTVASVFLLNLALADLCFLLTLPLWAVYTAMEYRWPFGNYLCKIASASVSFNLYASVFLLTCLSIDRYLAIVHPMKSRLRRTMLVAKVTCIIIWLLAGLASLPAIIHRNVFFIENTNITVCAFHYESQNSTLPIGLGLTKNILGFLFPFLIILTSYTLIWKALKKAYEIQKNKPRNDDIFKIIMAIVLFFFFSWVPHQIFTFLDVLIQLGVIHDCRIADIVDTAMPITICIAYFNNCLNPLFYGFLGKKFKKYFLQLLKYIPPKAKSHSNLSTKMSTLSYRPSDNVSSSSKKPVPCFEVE
Kind of test: Relative affinity compared to the affinity of angiotensin II(Ang=100%) for Angiotensin II receptor, type 1 on rabbit aorta. It counts as tissue-based.

In test [4] the target is T4, Type-1 angiotensin II receptor (Oryctolagus cuniculus, UniProt P34976).
T4 sequence (P34976 whole entry): T3 sequence (whole entry)
Kind of test: Negative log of the dose of antagonist (compound) that reduces response of a double dose of […] to that of a single dose, on rabbit aorta. It counts as functional, tissue-based. To be noted: for Kb: read-out: pA2 (converted). The gist of the method: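 Rabbit thoracic aorta rings in oxygenated Krebs, pH 7.4, at 37 °C under 2 g tension were preincubated 10 min with single antagonist concentrations. Ang concentration-response curves were then run with and without antagonist. pA2 came from Schild plot, or was estimated from lower doses for long-acting analogues. Duration was followed by Ang curves at 30 min, 1.5 h and 3 h, washing every 20 min. At least three evaluations were done.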

Where a SMILES comes first, the peptide text is derived from it. [ ]: non-standard residue; d: D form. The star is where a group is joined. X1 = CCCCCCCCCCCCCCCC(=O)OCCC(=O)*; Palmitoyl = CCCCCCCCCCCCCCCC(=O)*; X2 = CCCCCCCCCCCCCCCCCC*; Sar = CNCC(=O)O A value given as a limit tells only on which side of the number the result lay.

As usually defined, the Kd is the free concentration of one partner at which half of the binding sites on the other are occupied at equilibrium, for simple one-to-one binding. A lower Kd goes with a tighter complex. In test [1], `CCCCCCCCCCCCCCCCCCOc1ccc(C[C@H](NC(=O)[C@@H](NC(=O)[C@H](CCCNC(=N)N)NC(=O)CNC)C(C)C)C(=O)N[C@H](C(=O)N[C@@H](Cc2cnc[nH]2)C(=O)N2CCC[C@H]2C(=O)N[C@@H](Cc2ccccc2)C(=O)O)C(C)C)cc1` (H-[Sar]RVY(X2)VHPF-OH) showed a Kd of 1550 nM.

`CCCCCCCCCCCCCCCC(=O)Oc1ccc(C[C@H](NC(=O)[C@@H](NC(=O)[C@H](CCCN=C(N)N)NC(=O)CNC)C(C)C)C(=O)N[C@H](C(=O)N[C@@H](Cc2c[nH]cn2)C(=O)N2CCC[C@H]2C(=O)N[C@H](Cc2ccc3ccccc3c2)C(=O)O)C(C)C)cc1` returned an RA in test [2] of 2.57.

In test [1], `CCCCCCCCCCCCCCCC(=O)OC[C@H](NC(C)=O)C(=O)N[C@@H](CCCNC(=N)N)C(=O)N[C@H](C(=O)N[C@@H](Cc1ccc(O)cc1)C(=O)N[C@H](C(=O)N[C@@H](Cc1cnc[nH]1)C(=O)N1CCC[C@H]1C(=O)N[C@@H](Cc1ccccc1)C(=O)O)C(C)C)C(C)C` (Ac-S(Palmitoyl)RVYVHPF-OH) had a Kd of 490 nM.

`CC(C)[C@H](NC(=O)[C@H](CCCNC(=N)N)NC(=O)[C@@H](N)CO)C(=O)N[C@@H](Cc1ccc(O)cc1)C(=O)N[C@H](C(=O)N[C@@H](Cc1cnc[nH]1)C(=O)N1CCC[C@H]1C(=O)N[C@@H](Cc1ccccc1)C(=O)O)C(C)C` (H-SRVYVHPF-OH) gave a Kd in test [1] of 7.59 nM.

`CC(C)[C@H](NC(=O)[C@H](CCCN=C(N)N)NC(=O)CCO)C(=O)N[C@@H](Cc1ccc(O)cc1)C(=O)N[C@H](C(=O)N[C@@H](Cc1c[nH]cn1)C(=O)N1CCC[C@H]1C(=O)N[C@@H](Cc1ccccc1)C(=O)O)C(C)C` had a pD2 in the test listed under Oryctolagus cuniculus of 7.23. Also, the RA stood at 7.95 in test [3] and 5.53 in test [2]. In test [1], this compound gave a Kd of 105 nM.

Regarding `CCCCCCCCCCCCCCCC(=O)Oc1ccc(C[C@H](NC(=O)[C@@H](NC(=O)[C@H](CCCN=C(N)N)NC(=O)CNC)C(C)C)C(=O)N[C@H](C(=O)N[C@@H](Cc2c[nH]cn2)C(=O)N2CCC[C@H]2C(=O)N[C@H](Cc2ccccc2)C(=O)O)C(C)C)cc1`, the RA in test [2] was 162.

`CC(C)[C@H](NC(=O)[C@H](CCCN=C(N)N)NC(=O)[C@@H](N)CO)C(=O)N[C@@H](Cc1ccc(O)cc1)C(=O)N[C@H](C(=O)N[C@@H](Cc1c[nH]cn1)C(=O)N1CCC[C@H]1C(=O)N[C@@H](Cc1ccccc1)C(=O)O)C(C)C` (H-SRVYVHPF-OH) registered a pD2 in the test filed under Oryctolagus cuniculus of 7.68. For the same compound, the RA stood at 22.4 in test [3] and 75.8 in test [2].

In turn, `CNCC(=O)N[C@@H](CCCN=C(N)N)C(=O)N[C@H](C(=O)N[C@@H](Cc1ccc(O)cc1)C(=O)N[C@H](C(=O)N[C@@H](Cc1c[nH]cn1)C(=O)N1CCC[C@H]1C(=O)N[C@H](Cc1ccc2ccccc2c1)C(=O)O)C(C)C)C(C)C` gave an RA in test [2] of 34.7.

`CCCCCCCCCCCCCCCC(=O)OCCC(=O)N[C@@H](CCCN=C(N)N)C(=O)N[C@H](C(=O)N[C@@H](Cc1ccc(O)cc1)C(=O)N[C@H](C(=O)N[C@@H](Cc1c[nH]cn1)C(=O)N1CCC[C@H]1C(=O)N[C@@H](Cc1ccccc1)C(=O)O)C(C)C)C(C)C` (X1-RVYVHPF-OH) displayed a pD2 in the test listed under Oryctolagus cuniculus of 5.46. Moreover, the values for the RA in test [3] and in test [2] were 0.13 and 0.21, respectively. In test [1], this compound showed a Kd of 2750 nM.

For orientation: pA2 means the negative logarithm of the molar antagonist concentration that doubles the agonist concentration needed for the same response. A low value points to a weaker antagonist. One may read the pKd as the Kd on a negative log10 scale, so that one unit is a factor of ten. `CCCCCCCCCCCCCCCC(=O)OC[C@H](NC(C)=O)C(=O)N[C@@H](CCCN=C(N)N)C(=O)N[C@H](C(=O)N[C@@H](Cc1ccc(O)cc1)C(=O)N[C@H](C(=O)N[C@@H](Cc1c[nH]cn1)C(=O)N1CCC[C@H]1C(=O)N[C@H](Cc1cccc2ccccc12)C(=O)O)C(C)C)C(C)C` displayed a pA2 in test [4] of less than 5.5. Also, the RA in test [2] is 0.21. In addition, the pKd in test [1] is reported as 5.65.

With `CCCCCCCCCCCCCCCC(=O)Oc1ccc(C[C@H](NC(=O)[C@@H](NC(=O)[C@H](CCCNC(=N)N)NC(=O)CNC)C(C)C)C(=O)N[C@H](C(=O)N[C@@H](Cc2cnc[nH]2)C(=O)N2CCC[C@H]2C(=O)N[C@H](Cc2ccc3ccccc3c2)C(=O)O)C(C)C)cc1`, in test [4], the Kb was 102 nM. The compound further gave a Kd in test [1] of 224 nM.

Regarding `CCCCCCCCCCCCCCCC(=O)Oc1ccc(C[C@H](NC(=O)[C@@H](NC(=O)[C@H](CCCN=C(N)N)NC(=O)CNC)C(C)C)C(=O)N[C@H](C(=O)N[C@@H](Cc2c[nH]cn2)C(=O)N2CCC[C@H]2C(=O)N[C@@H](Cc2ccccc2)C(=O)O)C(C)C)cc1` [listing 1 of 2 here], the pD2 in the test filed under Oryctolagus cuniculus was 7.61.

In test [4], `CC(=O)N[C@@H](CO)C(=O)N[C@@H](CCCN=C(N)N)C(=O)N[C@H](C(=O)N[C@@H](Cc1ccc(O)cc1)C(=O)N[C@H](C(=O)N[C@@H](Cc1c[nH]cn1)C(=O)N1CCC[C@H]1C(=O)N[C@H](Cc1cccc2ccccc12)C(=O)O)C(C)C)C(C)C` yielded a pA2 of 6.99. This compound also showed an RA in test [2] of 1.78. This compound showed a pKd in test [1] of 6.49.

As for `CC[C@H](C)[C@H](NC(=O)[C@H](Cc1ccc(O)cc1)NC(=O)[C@@H](NC(=O)[C@H](CCCNC(=N)N)NC(=O)[C@@H](N)CC(=O)O)C(C)C)C(=O)N[C@@H](Cc1cnc[nH]1)C(=O)N1CCC[C@H]1C(=O)N[C@@H](Cc1ccccc1)C(=O)O` [ANGIOTENSIN II], the pD2 in the test filed under Oryctolagus cuniculus is on record as 8.33. Moreover, the RA in test [3] and in test [2] was 100 throughout.

Regarding `CNCC(=O)N[C@@H](CCCN=C(N)N)C(=O)N[C@H](C(=O)N[C@@H](Cc1ccc(O)cc1)C(=O)N[C@H](C(=O)N[C@@H](Cc1c[nH]cn1)C(=O)N1CCC[C@H]1C(=O)N[C@H](Cc1ccccc1)C(=O)O)C(C)C)C(C)C`, the RA in test [3] worked out at 174; in test [2], 407.

The compound `CCCCCCCCCCCCCCCC(=O)OC[C@H](NC(C)=O)C(=O)N[C@@H](CCCN=C(N)N)C(=O)N[C@H](C(=O)N[C@@H](Cc1ccc(O)cc1)C(=O)N[C@H](C(=O)N[C@@H](Cc1c[nH]cn1)C(=O)N1CCC[C@H]1C(=O)N[C@@H](Cc1ccccc1)C(=O)O)C(C)C)C(C)C` (Ac-S(Palmitoyl)RVYVHPF-OH) came in with a pD2 in the test filed under Oryctolagus cuniculus of less than 5.5. The same compound gave an RA in test [2] of 1.17.

In turn, `CNCC(=O)N[C@@H](CCCN=C(N)N)C(=O)N[C@H](C(=O)N[C@@H](Cc1ccc(O)cc1)C(=O)N[C@H](C(=O)N[C@@H](Cc1c[nH]cn1)C(=O)N1CCC[C@H]1C(=O)N[C@@H](Cc1ccccc1)C(=O)O)C(C)C)C(C)C` gave a pD2 in the test listed under Oryctolagus cuniculus of 8.57.

As to `CCCCCCCCCCCCCCCC(=O)Oc1ccc(C[C@H](NC(=O)[C@@H](NC(=O)[C@H](CCCN=C(N)N)NC(=O)CNC)C(C)C)C(=O)N[C@H](C(=O)N[C@@H](Cc2c[nH]cn2)C(=O)N2CCC[C@H]2C(=O)N[C@@H](Cc2ccccc2)C(=O)O)C(C)C)cc1` [listing 2 of 2 here], the Kb in test [4] was 36.3 nM. Further, the Kd in test [1] was 3.55 nM.

In the test filed under Oryctolagus cuniculus, `CC(=O)N[C@@H](CO)C(=O)N[C@@H](CCCN=C(N)N)C(=O)N[C@H](C(=O)N[C@@H](Cc1ccc(O)cc1)C(=O)N[C@H](C(=O)N[C@@H](Cc1c[nH]cn1)C(=O)N1CCC[C@H]1C(=O)N[C@@H](Cc1ccccc1)C(=O)O)C(C)C)C(C)C` (Ac-SRVYVHPF-OH) had a pD2 of 7.54. Further, the RA was determined as 16.2 in test [3] and 32.4 in test [2]. Moreover, in test [1], binding was characterised by a dissociation constant (Kd) of 17.8 nM.

Turning to `CC(C)[C@H](NC(=O)[C@H](CCCN=C(N)N)NC(=O)CCO)C(=O)N[C@@H](Cc1ccc(O)cc1)C(=O)N[C@H](C(=O)N[C@@H](Cc1c[nH]cn1)C(=O)N1CCC[C@H]1C(=O)N[C@H](Cc1ccccc1)C(=O)O)C(C)C`, the Kb in test [4] was 4900 nM. The RA in test [2] amounted to 0.09. Besides, binding in test [1] was characterised by a dissociation constant (Kd) of 6460 nM.

In the case of `CNCC(=O)N[C@@H](CCCNC(=N)N)C(=O)N[C@H](C(=O)N[C@@H](Cc1ccc(O)cc1)C(=O)N[C@H](C(=O)N[C@@H](Cc1cnc[nH]1)C(=O)N1CCC[C@H]1C(=O)N[C@H](Cc1ccc2ccccc2c1)C(=O)O)C(C)C)C(C)C`, the Kb in test [4] is 7.94 nM. This compound showed a Kd in test [1] of 16.6 nM.
